These results are taken from ChEMBL document CHEMBL1148641, “Design and synthesis of novel sulfonamide-containing bradykinin hB2 receptor antagonists. 1. Synthesis and SAR of alpha,alpha-dimethylglycine sulfonamides” (J Med Chem, 2006).

pKi: −log10 of the molar value.

The first assay has as its system Cavia porcellus. The assay can be described thus: Reduction in hypotensive effect in guinea pig intratracheally administered at 300 nmol/kg for 60 min. The arrangement: scale not given: the % may be the effect or the level left. The class given is functional.
Conditions: not given
The method in brief: (§1)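 Anesthetized guinea pigs given compound intratracheally at 300 nmol/kg. BK-induced bronchoconstriction and BK-induced hypotension followed over time after dosing.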
The molecule `Cc1cc(C)c2cccc(OCc3c(Cl)ccc(S(=O)(=O)NC(C)(C)C(=O)N4CCN(C(=O)[C@@H](N)CCCN(C)C)CC4)c3Cl)c2n1` registered an Activity of 30%.

A further assay deals with T1, B2 bradykinin receptor (Homo sapiens, UniProt P30411).
T1 sequence (P30411 whole entry): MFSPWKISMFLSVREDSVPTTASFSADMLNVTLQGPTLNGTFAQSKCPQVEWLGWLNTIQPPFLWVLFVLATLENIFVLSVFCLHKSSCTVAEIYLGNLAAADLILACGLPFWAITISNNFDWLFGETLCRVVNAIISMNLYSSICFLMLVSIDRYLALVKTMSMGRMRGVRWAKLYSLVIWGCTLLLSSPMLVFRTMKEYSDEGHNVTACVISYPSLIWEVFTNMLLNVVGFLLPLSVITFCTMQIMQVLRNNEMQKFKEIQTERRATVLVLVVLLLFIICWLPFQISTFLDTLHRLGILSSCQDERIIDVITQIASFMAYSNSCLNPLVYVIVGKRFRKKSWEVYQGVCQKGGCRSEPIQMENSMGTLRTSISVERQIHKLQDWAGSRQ
The assay can be described thus: Activity at human B2 receptor transfected in CHO cells assessed as ability to antagonize BK-induced inositol-phosphate accumulation. The class given is functional, cell-based. The conditions noted are these: read-out: pA2 (converted). The procedure, abridged: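 Stably transfected CHO cells (1.8 × 10⁵/well) grown overnight at 37 °C, then labeled 24 h with [³H]myo-inositol (1 µCi/well). Antagonist preincubation 20 min at a nanomolar concentration, then BK 1 × 10^-11 to 1 × 10^-5 M for 40 min at 37 °C in LiCl-containing buffer, pH 7.4. IP1 radioactivity by liquid scintillation; pA₂ from EC50 concentration-ratios of sigmoidal fits.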
`Cc1cc(C)c2cccc(OCc3c(Cl)ccc(S(=O)(=O)NC(C)(C)C(=O)N4CCN(C(=O)[C@@H](N)CCCN(C)C)CC4)c3Cl)c2n1`: the Kb is 0.794 nM.
As for `Cc1ccc2cccc(OCc3c(Cl)ccc(S(=O)(=O)NC(C)(C)C(=O)N4CCN(C(=O)CN5CCNCC5)CC4)c3Cl)c2n1`, the Kb is 25.1 nM.
Same read-out and setting: the same measure for `Cc1ccc2cccc(OCc3c(Cl)ccc(S(=O)(=O)NC(C)(C)C(=O)N4CCN(CCN=C(N)N)CC4)c3Cl)c2n1`: 39.8 nM.
Same read-out and setting: under `Cc1ccc2cccc(OCc3c(Cl)ccc(S(=O)(=O)NC(C)(C)C(=O)N4CCN(C(=O)[C@@H](N)CCCN(C)C)CC4)c3Cl)c2n1` stands 25.1 nM; under `Cc1ccc2cccc(OCc3c(Cl)ccc(S(=O)(=O)NC(C)(C)C(=O)N4CCN(C(=O)C[C@@H](N)CCCN(C)C)CC4)c3Cl)c2n1`, 39.8 nM; under `Cc1ccc2cccc(OCc3c(Cl)ccc(S(=O)(=O)NC(C)(C)C(=O)N4CCN(CCCCCCN)CC4)c3Cl)c2n1`, 20 nM.
Same read-out and setting: the same measure for `Cc1ccc2cccc(OCc3c(Cl)ccc(S(=O)(=O)NC(C)(C)C(=O)N4CCN(C(=O)C[C@@H](N)CCCCN(C)C)CC4)c3Cl)c2n1`: 39.8 nM; for `Cc1ccc2cccc(OCc3c(Cl)ccc(S(=O)(=O)NC(C)(C)C(=O)N4CCN(C(=N)NCCCN)CC4)c3Cl)c2n1`: 11 nM; for `Cc1ccc2cccc(OCc3c(Cl)ccc(S(=O)(=O)NC(C)(C)C(=O)N4CCN(C(=N)NCCCCCCN)CC4)c3Cl)c2n1`: 7.94 nM.

The test system of a further assay is Cavia porcellus. The assay can be described thus: Inhibition of BK-induced bronchoconstriction in guinea pig intratracheally administered at 300 nmol/kg for 210 min. The format is functional. Particulars: inhaled or nasal, 3.5 h. The procedure, abridged:
as §1
For `Cc1cc(C)c2cccc(OCc3c(Cl)ccc(S(=O)(=O)NC(C)(C)C(=O)N4CCN(C(=O)[C@@H](N)CCCN(C)C)CC4)c3Cl)c2n1`, the inhibition in vivo (in general, how much of the control response was suppressed) at 0.3 µmol/kg is 80%.

In the next assay the target is T1, B2 bradykinin receptor. The assay can be described thus: Displacement of [3H]BK from human B2 receptor transfected in CHO cells.
Conditions: not given
The format is cell-based. The method in brief: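 Membranes from stably transfected CHO cells (100-150 µg/mL) incubated 60 min at room temperature with [³H]BK at 0.1-0.2 nM in TES buffer pH 7.4 with 1,10-phenanthroline, bacitracin and BSA, 1% DMSO final. Competitor 1 pM-10 µM; nonspecific binding with 1 µM BK. Filtration, scintillation counting; IC50 converted to pKi by Cheng-Prusoff.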
On the technique in general: Loss of bound radioactivity is the signal in a displacement assay; it reports binding, not function.
In the case of `Cc1cc(C)c2cccc(OCc3c(Cl)ccc(S(=O)(=O)NC(C)(C)C(=O)N4CCN(C(=O)[C@@H](N)CCCN(C)C)CC4)c3Cl)c2n1`, the pKi (usually −log10 of the Ki, conventionally taken in molar units) was 9.40.
On the same count and under the same terms, the same measure for `Cc1ccc2cccc(OCc3c(Cl)ccc(S(=O)(=O)NC(C)(C)C(=O)N4CCN(C(=O)CN5CCNCC5)CC4)c3Cl)c2n1`: 8.40.
Same read-out and setting: the same measure for `Cc1ccc2cccc(OCc3c(Cl)ccc(S(=O)(=O)NC(C)(C)C(=O)N4CCN(CCN=C(N)N)CC4)c3Cl)c2n1`: 8.00.
For `Cc1ccc2cccc(OCc3c(Cl)ccc(S(=O)(=O)NC(C)(C)C(=O)N4CCN(C(=O)[C@@H](N)CCCN(C)C)CC4)c3Cl)c2n1`, the pKi was 9.40.
`Cc1ccc2cccc(OCc3c(Cl)ccc(S(=O)(=O)NC(C)(C)C(=O)N4CCN(C(=O)C[C@@H](N)CCCN(C)C)CC4)c3Cl)c2n1` had a pKi of 9.10.
With `Cc1ccc2cccc(OCc3c(Cl)ccc(S(=O)(=O)NC(C)(C)C(=O)N4CCN(CCCCCCN)CC4)c3Cl)c2n1`, the pKi was 8.60.
Turning to `Cc1ccc2cccc(OCc3c(Cl)ccc(S(=O)(=O)NC(C)(C)C(=O)N4CCN(C(=O)C[C@@H](N)CCCCN(C)C)CC4)c3Cl)c2n1`, the negative logarithm of the Ki (pKi) was 9.20.
Molecule `Cc1ccc2cccc(OCc3c(Cl)ccc(S(=O)(=O)NC(C)(C)C(=O)N4CCN(C(=N)NCCCN)CC4)c3Cl)c2n1` showed a pKi of 8.80.
On the same count and under the same terms, the same measure for `Cc1ccc2cccc(OCc3c(Cl)ccc(S(=O)(=O)NC(C)(C)C(=O)N4CCN(C(=N)NCCCCCCN)CC4)c3Cl)c2n1`: 9.00.
